Laboratory results reported in ChEMBL document CHEMBL4402570, “Discovery and Optimization of Novel Pyrazolopyrimidines as Potent and Orally Bioavailable Allosteric HIV-1 Integrase Inhibitors” (J Med Chem, 2020).

Experiments:
[1] = tested on: Human immunodeficiency virus 1; assay: Antiviral activity against HIV1 NL4-3 infected in human MT2 cells measured after 3 to 4 days by luciferase reporter gene assay; format: functional, organism-based; details: Human immunodeficiency virus 1, NL4-3, MT2
[2] = Cytotoxicity against human MT2 cells measured after 4 days by XTT assay; format: cell-based
Procedure, shortened: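 MT-2 cell viability measured by XTT after 4 days of compound exposure, run in parallel with the antiviral assay; CC50 from n ≥ 2 determinations.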

[3] = Permeability of the compound in pH 7.4 buffer at 100 uM measured after 4 hrs by sandwich-PAMPA; format: ADME; details: read-out: permeability
Procedure, shortened: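 Parallel artificial membrane permeability: compound at 100 μM in donor buffer pH 7.4, permeating to acceptor through artificial membrane over 4 h; donor, acceptor and t0 solutions read by UV plate reader; triplicate.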

[4] = Stability of the compound in human liver microsomes assessed as parent compound remaining at 0.5 uM measured after 10 mins in presence of NADPH by LC-MS/MS analysis; format: ADME, Microsome; details: read-out: Stability
Procedure, shortened: (§1)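 CYP-mediated turnover: 0.5 μM compound with human or rat liver microsomes (1 mg/mL) in 100 mM sodium phosphate pH 7.4, 6.6 mM MgCl2, 37 °C; started with NADPH, DMSO 0.014%. Samples quenched at 0 and 10 min; parent remaining by LC-MS/MS; duplicate.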

[5] = Stability of the compound in rat liver microsomes assessed as parent compound remaining at 0.5 uM measured after 10 mins in presence of NADPH by LC-MS/MS analysis; format: ADME, Microsome; details: read-out: Stability; procedure, shortened: as §1
[6] = Therapeutic index, ratio of CC50 for human MT2 cells to EC50 for HIV1 NL4-3 infected in human MT2 cells; format: toxicity, cell-based; details: read-out: Ratio CC50/EC50
[7] = tested on: Human immunodeficiency virus 1; assay: Antiviral activity against HIV1 NL4-3 infected in human MT2 cells measured after 3 to 4 days in presence of human serum albumin by luciferase reporter gene assay; format: functional, organism-based; details: Human immunodeficiency virus 1, NL4-3, MT2
[8] = tested on: Human immunodeficiency virus 1; assay: Selectivity ratio of EC50 for HIV1 NL4-3 infected in human MT2 cells in presence of human serum albumin to EC50 for HIV1 NL4-3 infected in human MT2 cells in absence of human serum albumin; format: functional
[9] = Cmax in Sprague-Dawley rat at 1 mg/kg, iv infusion for 10 mins or 5 mg/kg, po administered via gavage by LC-MS/MS analysis; format: ADME, organism-based; details: in vivo
Procedure, shortened: (§2)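 Rats given iv via implanted venous cannula as 10 min infusion, or oral gavage after overnight fast; vehicle 10% dimethylacetamide/90% PEG400 for both routes. Plasma from venous-port blood, treated with CH3CN containing internal standard, analysed by LC-MS/MS; oral plasma levels followed 24 h after 5 mg/kg. Parameters by noncompartmental analysis of concentration-time data.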

[10] = Tmax in Sprague-Dawley rat at 1 mg/kg, iv infusion for 10 mins or 5 mg/kg, po administered via gavage by LC-MS/MS analysis; format: ADME, organism-based; details: in vivo; procedure, shortened: as §2
[11] = AUC (0 to 24 hrs) in Sprague-Dawley rat at 1 mg/kg, iv infusion for 10 mins or 5 mg/kg, po administered via gavage by LC-MS/MS analysis; format: ADME, organism-based; details: in vivo; procedure, shortened: as §2
[12] = Half life in Sprague-Dawley rat at 1 mg/kg, iv infusion for 10 mins or 5 mg/kg, po administered via gavage by LC-MS/MS analysis; format: ADME, organism-based; details: in vivo; procedure, shortened: as §2
[13] = Clearance in Sprague-Dawley rat at 1 mg/kg, iv infusion for 10 mins or 5 mg/kg, po administered via gavage by LC-MS/MS analysis; format: ADME, organism-based; details: in vivo; procedure, shortened: as §2
[14] = Volume of distribution at steady state in Sprague-Dawley rat at 1 mg/kg, iv infusion for 10 mins or 5 mg/kg, po administered via gavage by LC-MS/MS analysis; format: ADME, organism-based; details: in vivo, read-out: Vdss; procedure, shortened: as §2
[15] = Oral bioavailability in Sprague-Dawley rat at 5 mg/kg administered via gavage by LC-MS/MS analysis; format: ADME, organism-based; details: in vivo; procedure, shortened: as §2

EC50 [1]: 0.006 µM
Papp at 4 h, 100 µM [3]: 47.1 ×10⁻⁶ cm/s
remaining at 10 min, 0.5 µM [4]: 95%
remaining at 10 min, 0.5 µM [5]: 97%
EC50 [7]: 0.03 µM
Cmax [9]: 1290 nM
Tmax [10]: 3 h
AUC(0-t) [11]: 6.3 µM·h
half-life [12]: 4.1 h
clearance [13]: 7.1 mL/min/kg
Vd [14]: 0.5 L/kg
bioavailability [15]: 32%
Compound: Cc1ccccc1-c1cccc(-c2cc3nc(C)c([C@H](OC(C)(C)C)C(=O)O)c(-c4cc(F)c5c(c4C)CCCO5)n3n2)c1
CC50 at 96 h [2]: 28.2 µM
selectivity ratio [6]: 4690
Ratio EC50 [8]: 5
